# Bioassay records: PubChem BioAssay, Broad Institute
# MITF TRPM1 HTS – MITF TRPM1 promoter activation in melanoma cells; SK-MEL-5 TRPM1-promoter luciferase, 24 h; % of positive control, neutral wells = 0; activation, % at 12.5 µM; actives 0.75% (n = 300,000); AID 588334;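 active means mean activation of at least 80% with every replicate also reaching 80%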
# Cneo AK release – causes C. neoformans cell lysis; AID 651654; lysis activity, % at 15 µM; adenylate kinase release luminescence, 4 h; normalised: neutral wells 0, clomiphene wells 100; actives 0.2% (n = 360,000);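 active means mean lysis activity across replicates of at least 80%, whatever share of replicates individually reach that level; inactive means mean lysis activity below 80%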
#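 Material – log-phase Cryptococcus neoformans yeast cells · Input – 5 × 10^6 yeast cells/mL · Medium – fresh YPD growth medium · Doses – single compound concentration per well · Timing – static 4 h at 37 °C with compound, 1 h detection · Detection – adenylate kinase release luminescence · Read-out – signal increase indicating cell lysis · Control set – Clomiphene as positive lysis control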
# Wnt bcat act – activates Wnt/beta-catenin signaling in a reporter cell assay; activator, plate reader; activation, % at 9.35 µM; actives 1.2% (n = 300,000); in the data active means activation above about 30%, passing the limit was not always enough
# ERAP1 inh – inhibitors of human ERAP1 aminopeptidase; inhibition, % at 10.7 µM; Q9NZ08; actives 0.15% (n = 340,000); recombinant ERAP1, Leu-AMC fluorescence, 60 min;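 active means mean replicate inhibition of at least 30%, or all replicates individually reaching that 30% level; inactive means mean below 30% and not every replicate reaching it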
# HIV Env fusion – inhibitors of HIV Env-mediated cell fusion; HeLa-JRFL Env/CEM21 cell fusion, luciferase; inhibition, % at 12.3 µM; actives 1.1% (n = 360,000); AID 651610;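 active means mean replicate inhibition score of at least 50 and every replicate individually at or above 50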
# esBAF inh – inhibitors of esBAF chromatin remodeling in mouse ES cells; Bmi1-luciferase knock-in reporter, 24 h; 100% = twice the neutral-well signal; reporter increase, % at 12.5 µM; actives 2% (n = 350,000); AID 602393; in the data active means activation above about 40%;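 further: a rise in the Bmi1 reporter signal indicates esBAF inhibition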
# Hits are given with their value; 0 = inactive; ? = inconclusive; - = no result shown; ! = not confirmed by another sample; [ ] = remark or other dose. Hits are enriched below; roughly 3.5% of the tested compounds scored in any of these assays.
SMILES,MITF TRPM1 HTS,Cneo AK release,Wnt bcat act,ERAP1 inh,HIV Env fusion,esBAF inh
CCN1[C@@H]2Cn3c(ccc(-c4ccccc4OC)c3=O)[C@H]1[C@@H](C(=O)NCc1ccccn1)[C@@H]2CO,-,0,-,0,-,0
COc1ccc(NC(=O)C2CCN(c3nc(-c4ccc(OC)cc4)no3)CC2)cc1,-,0,0,0,0,0
O=C(C[C@H]1C[C@@H]2c3cc(NS(=O)(=O)c4ccccc4)ccc3O[C@@H]2[C@H](CO)O1)NC1CCCCC1,-,0,-,0,0,0
O=C(COC(=O)C1CC1)c1c[nH]c2ccccc12,0,0,-,-,0,48
CCSc1nnc(NC(=O)c2ccccc2)s1,104.3,-,0,0,0,-
Cc1c(Cl)cccc1NC(=O)CCCN1C(=O)c2cccnc2C1=O,0,0,34,0,0,0
Cc1ccc2c(C)nc(Nc3nc(CSc4nnnn4-c4ccccc4)cc(=O)[nH]3)nc2c1,0,-,-,-,70,0
Cn1c(C(=O)NC2CCCCC2)cc2sccc21,0,0,-,-,0,43
CCCN1C[C@@H](C)[C@@H](OC)CN(C)C(=O)c2cc(NC(=O)NC3CCCC3)ccc2OC[C@H]1C,-,-,-,0,-,-
O=C1N=C(c2ccccc2)S/C1=C\c1cccs1,0,-,0,-,0,-
C[C@H]1CCCCO[C@H](CN(C)Cc2ccncc2)[C@@H](C)CN([C@@H](C)CO)C(=O)c2cc(N(C)C)ccc2O1,-,0,-,0,0,0
COc1ccc(S(=O)(=O)/N=C2/NC(=O)/C(=C\c3cc(OC)c(OC)cc3[N+](=O)[O-])S2)cc1,0,0,0,-,40.3,0
COc1ccc(C(=O)/C=C/Nc2cc(C)on2)c(OC)c1,-,0,-,-,0,66.2
COC(=O)c1ccc(COc2ccc3c(C)c(C)c(=O)oc3c2C)o1,-,0,-,-,-,23.1
CN1C(=O)c2cc(NC(=O)c3ccc(F)cc3)ccc2OC[C@H]2O[C@H](CC(=O)NC3CCC3)CC[C@@H]21,-,0,-,0,0,0
CCOc1ccc(S(=O)(=O)NCc2ccncc2)cc1,0,0,-,-,85,0
Cc1cc(C)cc(SCc2noc(C(=O)NCc3ccccc3)c2C(=O)NCc2ccccc2)c1,0,0,0,-,63.6,0
CC(=O)c1c(C)[nH]c(C(=O)Nc2ccc(C)c(S(=O)(=O)N(C)C)c2)c1C,93.4,0,0,0,0,0
C[C@@H]1CN([C@@H](C)CO)C(=O)c2cc(/C=C/c3ccccc3)cnc2O[C@H]1CN(C)C(=O)Cc1ccccn1,-,0,-,0,0,0
O=C(c1cc(-c2ccccc2)on1)N1CCCCCC1,141,0,37,0,0,55
O=C(C[C@@H]1CC[C@@H]2[C@H](COC[C@@H](O)CN2S(=O)(=O)c2cccc(F)c2)O1)Nc1ccccc1,-,0,-,-,-,0
COc1ccc(Br)cc1CNC(=O)c1ccc2c(c1)N(C)CCS2,0,0,0,0,0,0
C=CCn1c(SCC(=O)Nc2ccccc2C)nc2sc(C)c(C)c2c1=O,0,0,-,-,-,0
Cn1cnc(S(=O)(=O)N2CCCCC2c2cc(C(=O)Nc3ccc(F)c(Cl)c3)no2)c1 (stereo unspecified),-,0,0,0,0,44.7
COc1ccccc1C(=O)COC(=O)c1cccs1,0,0,0,0,?,81
SMILES,MITF TRPM1 HTS,Cneo AK release,Wnt bcat act,ERAP1 inh,HIV Env fusion,esBAF inh
CN(C)c1ccc2nc3ccc(=O)cc-3sc2c1,-,0,0,0,66,0
COc1ccc(C2Nc3ccccc3C(=O)N2c2ccc(C)cc2)cc1Cn1cc([N+](=O)[O-])cn1 (stereo unspecified),91,0,0,0,-,0
COc1ccc(CCNC(=O)/C(C#N)=C2\N=C(NC(=O)c3ccco3)c3ccccc32)cc1,-,0,0,-,0,0
CNC[C@H]1OCCCC[C@@H](C)Oc2ccc(NC(=O)NC(C)C)cc2C(=O)N([C@H](C)CO)C[C@@H]1C,-,0,-,0,0,-
CC(C)CC#Cc1ccc2c(c1)O[C@H](CN(C)S(=O)(=O)c1ccc(F)cc1)[C@@H](C)CN([C@H](C)CO)S2(=O)=O,-,0,-,0,0,0
C[C@H](CO)N1C[C@H](C)[C@@H](CN(C)C(=O)Nc2ccc(C(F)(F)F)cc2)OCCCC[C@H](C)Oc2ccc(NC(=O)c3ccccc3)cc2C1=O,-,0,-,0,61[16.7 µM],0
COc1ccc(N2CCN(C(=O)c3ccc4nc(N5CCCCC5)sc4c3)CC2)cc1,0,0,0,0,0,62
COc1ccc2c(c1OC)C(=O)N1N=C(c3ccc(F)cc3)CC21 (stereo unspecified),0,-,0,0,0,0
Cc1ccc(-n2nc3c(n2)/C(=N/O)CC/C3=N\O)cc1,0,0,43,-,0,0
CCOC(=O)N1CCC(Nc2cc(C)nc3c(-c4ccccc4OC)c(C)nn23)CC1,0,0,0,0,0,0
COc1ccc(C(CC(=O)c2ccc(O)cc2)S(=O)(=O)c2ccc(C)cc2)cc1 (stereo unspecified),86,0,0,0,-,0
C[C@@H]1CCCCO[C@H](CN(C)C(=O)CCCN(C)C)[C@H](C)CN([C@@H](C)CO)C(=O)c2cc(NC(=O)Nc3cccc4ccccc34)ccc2O1,-,0,-,0,0,0
CC(=O)N1[C@@H]2c3ccc(-c4ccccc4)c(=O)n3C[C@H]1[C@H](CO)[C@H]2C(=O)NCC1CC1,-,0,-,0,-,0
COc1ccc(C(=O)CCS(=O)(=O)c2ccc(C)cc2)cc1,0,0,0,0,0,0
Cn1c(-c2ccccc2)c(C#Cc2ccc(N)cc2)c2ccccc21,0,0,0,0,70,0
O=c1[nH]c(=O)c2[nH]c(=S)n(-c3ccccc3)c2[nH]1,0,0,0,37,0,0
CCOC(=O)Cc1cnc(NC(=O)c2ccccc2)s1,0,0,0,0,-,51.1
Cc1ccc(NC(=S)c2ccc(N(C)C)cc2)cc1,0,-,46,-,0,0
COc1ccc(C(=O)Oc2ccc(/C=N/Nc3ccc(Cl)c(C(=O)O)c3)cc2OC)cc1,0,0,0,0,0,0
COc1ccc(-c2nn(-c3ccccc3)cc2/C=C(\CC(=O)O)c2nc3ccccc3s2)cc1OC,0,0,0,0,0,40.3
CC(=O)N(C)c1ccc(NC(=O)c2ccco2)cc1,0,0,35,-,0,0
CCN(Cc1ccncc1)C(=O)c1cc(COc2ccc(OC)cc2Cl)on1,0,0,0,0,0,72
O=C1COc2ccc(C(=O)COC(=O)c3ccccc3[N+](=O)[O-])cc2N1,0,0,0,0,0,77.3
CO[C@H]1CN(C)C(=O)c2cc(NC(=O)Nc3ccccc3F)ccc2OC[C@H](C)N(Cc2ccccc2C(=O)O)C[C@H]1C,-,0,-,0,-,0
COc1ccccc1C(=O)COC(=O)C1(C)CC1(Cl)Cl (stereo unspecified),0,0,0,0,0,60
CC(/C=C/c1ccccc1)=N\NC(=S)NC(C)C,0,0,0,0,0,0
COc1cccc(C(=O)COc2ccc(NC(=O)c3cccs3)cc2)c1,0,0,0,0,0,0
